Assay results pooled from the literature.
Each line is one published result; the experiments were not run side by side.
FGFR3: Fibroblast growth factor receptor 3 (FGFR3, Homo sapiens, UniProt P22607)
FGFR3 G697C: Fibroblast growth factor receptor 3 (FGFR3, Homo sapiens, UniProt P22607, G697C)

COc1ccc2oc(-c3ccc4nc(N)oc4c3)c/c(=N\c3ccccc3NC(=O)CCN)c2c1 — remaining binding (FGFR3; binding; 1 µM): 107%
C#Cc1cnc(Nc2ccnc(CO)c2)nc1Nc1ccccc1S(C)(=O)=NC#N (stereo not drawn) — remaining signal (FGFR3; cell-free assay; 1 µM): 28%
CO[C@@H]1[C@H](N(C)C(=O)c2ccccc2)C[C@H]2O[C@]1(C)n1c3ccccc3c3c4c(c5c6ccccc6n2c5c31)C(=O)NC4 — inhibition (FGFR3; enzyme activity, inhibitor; 1 µM): 3%
N#Cc1ccc(NC(=O)Nc2ccccc2)cc1 — remaining binding (FGFR3; cell-free assay, competition with immobilised ligand; 25 µM): 100%
Cc1ccc(NC(=O)c2ccnc(C(F)(F)F)c2)cc1-c1cc(OCCO)nc(N2CCOCC2)c1 — remaining binding (FGFR3; binding, competition with immobilised ligand; 1 µM): 90%
C1=C/COCc2cc(ccc2OCCN2CCCC2)Nc2nccc(n2)-c2cccc(c2)COC/1 — remaining binding (FGFR3 G697C; binding; 0.1 µM): 100%
C[C@H]1CC[C@H](n2c3cnccc3c3cnc(Nc4ccc5c(n4)CCN(C(=O)CO)C5)nc32)CC1 — remaining binding (FGFR3; cell-free assay, competition with immobilised ligand; 1 µM): 100%
CCCCC(=O)Nc1ccc(-c2ccc3ncn(CCC)c(=O)c3c2)cn1 — remaining binding (FGFR3; binding, competition with immobilised ligand; 0.5 µM): 96%
C=CC(=O)N1CCC([C@@H]2CCNc3c(C(N)=O)c(-c4ccc(Oc5ccccc5)cc4)nn32)CC1 — inhibition (FGFR3 G697C; cell-free assay; 1 µM): 14%
